Assay results of several laboratories.
Target: Tau-tubulin kinase 2 (TTBK2, Homo sapiens, UniProt Q6IQ55)
Effect on: enzyme activity
Mode: inhibitor

technique	concentration	quantity	result	Structure (SMILES)
–	1 µM	remaining activity	96%	COc1cc(Cl)c(C(=O)N[C@@H](CN[C@H]2CC[C@@H](N)CC2)Cc2ccc(C#N)cc2)cc1-c1ccc(CN[C@H](C)c2ccc(C)cc2)o1
–	5 µM	remaining activity	104%	O=C(Nc1cnn(-c2csc(C(=O)NC3COC3)c2)c1)Nc1c(F)cccc1Cl
radiometric	1 µM	remaining activity	100%	COc1cc(Nc2cnc(C#N)c(O[C@H](C)CN(C)C)n2)ncc1-c1cnn(C)c1
–	1 µM	activity vs control	87%	Cc1ccc(C(=O)NCc2ccsc2)cc1C#Cc1cn(C(C)C)c2ncnc(N)c12
radiometric	1 µM	remaining activity	104%	CC(C)(C)c1nc(-c2cccc(NS(=O)(=O)c3c(F)cccc3F)c2F)c(-c2ccnc(N)n2)s1
–	1 µM	remaining activity	94.4%	CC(C)(O)[C@H]1CC[C@H](Nc2ccc3ncc(-c4cccc(C(F)(F)F)c4)n3n2)CC1
–	1 µM	activity vs control	115%	COc1cc(/C=C/C(=O)CC(=O)/C=C/c2ccc(O)c(OC)c2)ccc1O
radiometric	1 µM	remaining activity	104%	CC(C)(C)c1nc2c(s1)c1nc(N)ncc1c1ccc(NS(=O)(=O)c3c(F)cccc3F)c(F)c12
radiometric	1 µM	activity vs control	96%	FC(F)(F)Oc1cccc(-c2cnc3ccc(-c4ccncc4)nn23)c1
–	5 µM	remaining activity	107%	O=C(Nc1cnn(-c2csc(C(=O)NC3COC3)c2)c1)Nc1ccccc1Cl
–	1 µM	inhibition	13%	CN1CC(Oc2cnc(C#N)cc2-c2ccn3nc(NC(=O)C4CC4)cc3c2)C1
